From article PMC4486003 (Biomaterials, 2015)
Blank lines part the entries; values can stand above or below the molecule they belong to.

What was measured:
hole B = conditions: knob B mimic derived from chicken; ref [19], [20]; cited from earlier work
single fibrin fibers = assay: Single fibrin fiber breaking strain/extensibility; design: species or system human; conditions: for average single fiber breaking strain: percentage of original fiber length, 305 nm/s
In short: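 Fibrinogen and test compound were preincubated at 37°C for 15 min at pH 7.4 (140 mM NaCl, 10 mM HEPES, 5 mM CaCl₂); test compound finals were 1 mM, 250 μM and 100 μM. Thrombin and FXIII were added (finals: fibrinogen 3.2 μM, 0.3 NIH u/ml, 9.00 Loewy u/ml). Clots formed 75 min on striated substrates and were bead-labelled. An AFM tip stretched single fibers at 305 nm/s until rupture. Strain = (L′−L_initial)/L_initial, given as % of original length.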

fibrin network = conditions: cited from earlier work
fibrinogen Fragment D = target: T1, fibrinogen Fragment D (Homo sapiens, UniProt P02671+P02675+P02679); assay: Surface plasmon resonance; assay type: binding; conditions: SPR; concentrations 5 μM to 1.5 mM
T1 sequence (P02675 164-491 limits assumed): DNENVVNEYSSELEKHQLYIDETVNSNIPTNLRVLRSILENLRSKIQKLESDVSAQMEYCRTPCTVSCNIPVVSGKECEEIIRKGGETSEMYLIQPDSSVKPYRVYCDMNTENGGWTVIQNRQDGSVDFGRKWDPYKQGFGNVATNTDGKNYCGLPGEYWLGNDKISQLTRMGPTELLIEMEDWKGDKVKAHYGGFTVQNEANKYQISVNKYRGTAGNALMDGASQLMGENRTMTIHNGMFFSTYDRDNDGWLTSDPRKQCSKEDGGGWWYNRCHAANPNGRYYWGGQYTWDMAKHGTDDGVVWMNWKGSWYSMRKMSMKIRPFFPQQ
T1 sequence (P02679 89-432 partner limits assumed): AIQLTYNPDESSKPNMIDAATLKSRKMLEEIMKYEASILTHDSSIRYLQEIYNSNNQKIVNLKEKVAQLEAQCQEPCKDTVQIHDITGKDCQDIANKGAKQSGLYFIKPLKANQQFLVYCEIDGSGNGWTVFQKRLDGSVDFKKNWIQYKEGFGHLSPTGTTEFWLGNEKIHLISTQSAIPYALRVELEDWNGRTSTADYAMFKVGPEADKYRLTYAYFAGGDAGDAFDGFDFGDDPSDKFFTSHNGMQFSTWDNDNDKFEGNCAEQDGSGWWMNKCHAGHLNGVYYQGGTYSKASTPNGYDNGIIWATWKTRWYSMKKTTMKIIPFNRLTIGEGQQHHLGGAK
T1 sequence (P02671 124-225 partner limits assumed): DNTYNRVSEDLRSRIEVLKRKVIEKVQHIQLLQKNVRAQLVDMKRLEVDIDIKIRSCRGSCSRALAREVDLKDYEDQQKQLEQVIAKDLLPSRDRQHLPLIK
In short: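 Fragment D came from human fibrinogen (2 mg/mL) digested overnight at room temperature with plasmin (0.1 U/mL), then isolated on GPRPAA beads. It was covalently coupled to self-assembled-monolayer gold chips to about 1500 RU in 3 flow cells, with 1 reference cell. Test compound was run at five concentrations (5 μM–1.5 mM) in duplicate: 25 μL/min for 4 min, then 5 min dissociation. Kinetic models were fitted and judged by residuals.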

fibrin polymerization [1] = target: T2, fibrin polymerization (Homo sapiens, UniProt P02671+P02675+P02679); assay: Percent clottable protein; assay type: biochemical; conditions: from percent clottability
T2 sequence (P02675 45-491 limits assumed): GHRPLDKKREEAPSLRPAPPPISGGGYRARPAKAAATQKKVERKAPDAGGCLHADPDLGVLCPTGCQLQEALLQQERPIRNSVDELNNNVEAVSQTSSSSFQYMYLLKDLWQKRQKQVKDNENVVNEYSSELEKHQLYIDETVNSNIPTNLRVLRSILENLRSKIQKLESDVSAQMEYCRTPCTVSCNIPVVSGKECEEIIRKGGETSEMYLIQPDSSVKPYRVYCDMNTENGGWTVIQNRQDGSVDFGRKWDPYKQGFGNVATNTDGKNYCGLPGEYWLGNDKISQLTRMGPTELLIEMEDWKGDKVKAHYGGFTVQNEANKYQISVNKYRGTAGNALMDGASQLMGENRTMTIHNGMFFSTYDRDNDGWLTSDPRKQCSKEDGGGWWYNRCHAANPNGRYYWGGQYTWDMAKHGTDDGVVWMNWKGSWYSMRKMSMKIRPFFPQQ
T2 sequence (P02679 27-433 partner limits assumed): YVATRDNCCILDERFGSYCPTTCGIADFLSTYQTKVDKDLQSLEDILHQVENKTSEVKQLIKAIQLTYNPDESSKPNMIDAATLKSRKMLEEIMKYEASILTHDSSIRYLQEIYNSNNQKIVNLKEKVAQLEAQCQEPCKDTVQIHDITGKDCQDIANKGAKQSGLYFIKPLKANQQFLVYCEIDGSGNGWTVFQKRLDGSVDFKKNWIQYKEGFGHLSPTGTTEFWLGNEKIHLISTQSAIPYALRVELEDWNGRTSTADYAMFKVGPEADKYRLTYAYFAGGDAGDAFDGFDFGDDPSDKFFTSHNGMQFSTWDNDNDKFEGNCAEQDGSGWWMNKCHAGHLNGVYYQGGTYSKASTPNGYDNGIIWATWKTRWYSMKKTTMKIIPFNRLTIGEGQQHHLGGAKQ
T2 sequence (P02671 36-866 partner limits assumed): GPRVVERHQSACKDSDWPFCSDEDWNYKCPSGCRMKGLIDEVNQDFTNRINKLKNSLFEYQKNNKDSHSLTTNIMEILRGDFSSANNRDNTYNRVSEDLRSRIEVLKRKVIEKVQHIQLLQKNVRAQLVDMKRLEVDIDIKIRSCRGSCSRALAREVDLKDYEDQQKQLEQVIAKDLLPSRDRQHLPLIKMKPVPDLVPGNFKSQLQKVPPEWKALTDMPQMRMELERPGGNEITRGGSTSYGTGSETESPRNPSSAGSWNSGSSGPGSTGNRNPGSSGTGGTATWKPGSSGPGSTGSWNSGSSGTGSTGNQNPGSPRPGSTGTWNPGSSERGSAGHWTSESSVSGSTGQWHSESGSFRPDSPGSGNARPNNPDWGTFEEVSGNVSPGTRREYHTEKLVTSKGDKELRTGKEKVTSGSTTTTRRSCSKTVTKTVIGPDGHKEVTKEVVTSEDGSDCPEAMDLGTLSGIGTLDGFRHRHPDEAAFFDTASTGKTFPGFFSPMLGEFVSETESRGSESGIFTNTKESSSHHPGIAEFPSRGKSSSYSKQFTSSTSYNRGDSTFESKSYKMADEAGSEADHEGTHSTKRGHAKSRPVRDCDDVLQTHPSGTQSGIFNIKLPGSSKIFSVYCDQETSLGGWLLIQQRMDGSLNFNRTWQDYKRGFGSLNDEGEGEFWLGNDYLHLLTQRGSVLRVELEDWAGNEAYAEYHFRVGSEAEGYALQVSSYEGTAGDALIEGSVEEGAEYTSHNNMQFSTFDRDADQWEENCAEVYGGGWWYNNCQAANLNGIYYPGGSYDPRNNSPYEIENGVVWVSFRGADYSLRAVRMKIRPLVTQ
In short: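 Test compound at final 1, 0.25 or 0.1 mM was added to clots at pH 7.4 (25 mM HEPES, 150 mM NaCl) with final fibrinogen 1 mg/mL, thrombin 0.25 U/mL and CaCl₂ 5 mM. A350 was read every minute for 1 h. Clot liquor was then assayed for total protein (Quant-it). Percent clottable protein was computed against fibrinogen-only, no-thrombin samples.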

fibrin polymerization [2] = conditions: high concentrations; ref [15]; cited from earlier work
[3] = target: human fibrinogen Fragment D (human); assay: SPR
[4] = 1:1 molar ratio fibrinogen:knob mimic, ref [11]

Molecule: AHRP
binding specificity (hole B): only bind to hole B

Molecule: AHRPYAAC-PEG
average single fiber breaking strain (single fibrin fibers; 100 μM): 171%
average single fiber breaking strain (single fibrin fibers; 250 μM): 164%
average single fiber breaking strain (single fibrin fibers; 1 mM): 202%
increase of average breaking strain vs unmodified fibrin fibers (single fibrin fibers; 1 mM, stretched at 305 nm/s): 20%
fiber extensibility (in words) (single fibrin fibers; concentrations above its Kd): increase extensibility of fibers
fiber extensibility (in words) (single fibrin fibers; concentrations near its Kd): decreases the extensibility of fibers
complex modulus (G*) (fibrin network; [4]): increased the complex modulus
susceptibility to degradation (fibrin network; [4]): decreased susceptibility to degradation
binding to fragment D (in words) (fibrinogen Fragment D): at a minimum, micromolar concentrations of PEGylated knob B peptides are required to observe binding to fibrinogen

Molecule: GHRPY [reference compound]
network structure and fibrinolysis (fibrin network; bovine knob B mimic, ref [18], [21]): altered network structure and delayed fibrinolysis

effect on polymerization (in words) (fibrin polymerization [1]; all concentrations tested): not significantly affected
Molecule: GPSPFPAC

inhibition of polymerization (in words) (fibrin polymerization [1]; 1 mM): significantly inhibited
Molecule: GPSPFPAC-PEG

Molecule: Gly-Pro-Arg-Pro [GPRP]
fibrin polymerization (fibrin polymerization [2]): polymerization is inhibited

Kd1 (2-site model, higher-affinity site, assumed knob B:hole b) [3]: 57 µM
B1: PEGylated knob B peptide AHRPYAAC-PEG (peptide)
peptide: AHRPYAAC
modifications: not fully specified; 5 kDa maleimide-PEG conjugated to the cysteine-terminated peptide
